Test results published in ChEMBL document CHEMBL1773065, “Impact of the nature of the substituent at the 3-position of 4H-1,2,4-benzothiadiazine 1,1-dioxides on their opening activity toward ATP-sensitive potassium channels” (J Med Chem, 2011).
The source made the active and inactive calls. No cut-off for these calls is given here.

What was measured:
[1] = Inhibition of glucose induced insulin secretion from rat Pancreatic islet assessed as percentage of residual insulin release at 50 uM; type: functional
In short: (§1)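 Isolated rat pancreatic islets incubated with 16.7 mM glucose and drug at 0.1–50 μM. Result is insulin release as a percentage of residual release, mean ± SEM (n).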

[2] = Inhibition of glucose induced insulin secretion from rat Pancreatic islet assessed as percentage of residual insulin release at 10 uM; type: functional; in short: as §1
Rattus norvegicus [3] = organism: Rattus norvegicus; test: Activation of ATP-sensitive potassium channel in glucose and extracellular calcium evoked rat pancreatic islets assessed as increase in 86Rb outflow measured per min at 50 uM
In short: (§2)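 Prelabeled rat pancreatic islets, perifused throughout with 5.6 mM glucose and extracellular Ca2+. Drug added at 10 or 50 μM, then withdrawn. Read-out is the increase in 86Rb outflow rate, in %/min. Six individual experiments.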

Rattus norvegicus [4] = organism: Rattus norvegicus; test: Activation of ATP-sensitive potassium channel in glucose and extracellular calcium evoked rat pancreatic islets assessed as increased 86Rb outflow at 50 uM by radioisotopic and fluorimetric method in presence of 10 uM ATP-sensitive potassium channel blocker glibenclamide
In short: (§3)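 Prelabeled, perifused rat pancreatic islets in 5.6 mM glucose with extracellular Ca2+. Drug given at 10 or 50 μM with 10 μM glibenclamide present continuously in the medium. Read-out is 86Rb outflow rate. Six individual experiments.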

Rattus norvegicus [5] = organism: Rattus norvegicus; test: Activation of ATP-sensitive potassium channel in glucose and extracellular calcium evoked rat pancreatic islets assessed as increase in 86Rb outflow measured per min; in short: as §2
Rattus norvegicus [6] = organism: Rattus norvegicus; test: Activation of ATP-sensitive potassium channel in glucose and extracellular calcium evoked rat pancreatic islets assessed as reduction in 45Calcium outflow at 50 uM
Rattus norvegicus [7] = organism: Rattus norvegicus; test: Activation of ATP-sensitive potassium channel in extracellular calcium deprived and glucose evoked rat pancreatic islets assessed as reduction in 45Calcium outflow at 50 uM
Rattus norvegicus [8] = organism: Rattus norvegicus; test: Activation of ATP-sensitive potassium channel in glucose and extracellular calcium evoked rat pancreatic islets assessed as decrease in insulin output at 50 uM; conditions: TDE = time-dependent effect
Rattus norvegicus [9] = organism: Rattus norvegicus; test: Activation of ATP-sensitive potassium channel in glucose and extracellular calcium evoked rat pancreatic islets assessed as increased 86Rb outflow at 10 uM by radioisotopic and fluorimetric method in presence of 10 uM ATP-sensitive potassium channel blocker glibenclamide; in short: as §3
Rattus norvegicus [10] = organism: Rattus norvegicus; test: Activation of ATP-sensitive potassium channel in glucose and extracellular calcium evoked rat pancreatic islets assessed as reduced 45Calcium outflow at 50 uM in presence of extracellular potassium ion; design: scale not given: the % may be the effect or the level left
In short: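 Prelabeled, perifused rat pancreatic islets exposed throughout to 2.8 mM glucose and extracellular Ca2+. Extracellular K+ raised suddenly from 5 to 50 mM, with or without 50 μM drug in the basal medium. Read-out is the magnitude of the increase in 45Ca outflow, in %/min.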

[11] = Dissociation constant, pKa of the compound; type: physicochemical
In short: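 pKa determined by UV spectrophotometry at 25 °C. Spectra recorded in aqueous buffers from pH 5 to 12.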

[12] = Inhibition of glucose induced insulin secretion from rat Pancreatic islet assessed as percentage of residual insulin release; type: functional; in short: as §1
[13] = Myorelaxant effect in KCl-induced precontracted rat aorta ring VSMC; type: functional, tissue-based
In short: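 Rat aortic rings precontracted with 30 mM KCl. EC50 is the drug concentration giving 50% relaxation, mean ± SEM (n).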

[14] = Myorelaxant effect in Wistar rat uterus smooth muscle assessed as inhibition of contractions induced by bolus of oxytocin injected in superfusion system at 100 uM; type: functional; design: scale not given: the % may be the effect or the level left
In short: (§4)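 Uteri from fed Wistar rats (150–200 g) given diethylstilboestrol dipropionate i.m. the day before. Tissue superfused; after 30 min stabilization, 20 mU oxytocin boluses given every 10 min until contractions (AUC) were constant. Three or more boluses per drug concentration (10, 50, 100 μM). Mean AUC expressed as percentage of the drug-free response.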

[15] = Myorelaxant effect in Wistar rat uterus smooth muscle assessed as inhibition of contractions induced by bolus of oxytocin injected in superfusion system at 50 uM; type: functional; design: scale not given: the % may be the effect or the level left; in short: as §4
[16] = Myorelaxant effect in Wistar rat uterus smooth muscle assessed as inhibition of contractions induced by bolus of oxytocin injected in superfusion system at 10 uM; type: functional; design: scale not given: the % may be the effect or the level left; in short: as §4
Rattus norvegicus [17] = organism: Rattus norvegicus; test: Activation of ATP-sensitive potassium channel in glucose and extracellular calcium evoked rat pancreatic islets assessed as increase in 86Rb outflow measured per min at 10 uM; in short: as §2
Rattus norvegicus [18] = organism: Rattus norvegicus; test: Activation of ATP-sensitive potassium channel in rat pancreatic islets assessed as decrease in insulinotropic glucose concentration-mediated cytosolic calcium level by fluorimetry
[19] = Myorelaxant effect in Wistar rat uterus smooth muscle assessed as inhibition of contractions induced by continuous superfusion of oxytocin in absence ATP-sensitive potassium channel blocker glibenclamide; type: functional
In short: (§5)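 Rat uterus continuously superfused with 50 mU/L oxytocin. Mean of three contraction AUCs set as 100%, then drug added at increasing concentrations, with no glibenclamide or with 1 or 10 μM glibenclamide present continuously. EC50 is the concentration giving 50% residual contraction, mean ± SEM (n).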

[20] = Myorelaxant effect in Wistar rat uterus smooth muscle assessed as inhibition of contractions induced by continuous superfusion of oxytocin in presence of 10 uM ATP-sensitive potassium channel blocker glibenclamide; type: functional; in short: as §5
[21] = Myorelaxant effect in Wistar rat uterus smooth muscle assessed as inhibition of contractions induced by continuous superfusion of oxytocin in presence of 1 uM ATP-sensitive potassium channel blocker glibenclamide; type: functional; in short: as §5
[22] = Inhibition of glucose induced insulin secretion from rat Pancreatic islet assessed as percentage of residual insulin release at 0.1 uM; type: functional
In short: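 Isolated rat pancreatic islets incubated with test drug in the presence of 16.7 mM glucose. Insulin release was measured and expressed as percentage of residual insulin release, given as mean ± SEM with number of determinations (n).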

Rattus norvegicus [23] = organism: Rattus norvegicus; test: Activation of ATP-sensitive potassium channel in rat aorta rings assessed as increased 86Rb outflow at 100 uM in presence of 10 uM ATP-sensitive potassium channel blocker glibenclamide; type: tissue-based
In short: (§6)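 Prelabeled rat aortic rings perifused throughout with or without 10 μM glibenclamide. Drug applied at 100 μM. Read-out is 86Rb outflow. Four to five individual experiments.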

Rattus norvegicus [24] = organism: Rattus norvegicus; test: Activation of ATP-sensitive potassium channel in rat aorta rings assessed as increased 86Rb outflow at 100 uM in absence of ATP-sensitive potassium channel blocker glibenclamide; type: tissue-based; in short: as §6
[25] = Inhibition of glucose induced insulin secretion from rat Pancreatic islet assessed as percentage of residual insulin release at 1 uM; type: functional; in short: as §1

## CC(C)OC1=NS(=O)(=O)c2cc(F)ccc2N1
[1]
  Activity: 44.1%
[2]
  Activity: 87.5%

## CC(C)SC1=NS(=O)(=O)c2ccc(Br)cc2N1
[1]
  Activity: 33.8%
[2]
  Activity: 87%

## CC(C)SC1=NS(=O)(=O)c2cc(Br)ccc2N1
[1]
  Activity: 47.3%
[2]
  Activity: 90.3%

## COc1ccc2c(c1)S(=O)(=O)N=C(OC(C)C)N2
[2]
  Activity: 80.8%

## CC(C)OC1=NS(=O)(=O)c2ccccc2N1
[2]
  Activity: 90.4%

## CC(C)OC1=NS(=O)(=O)c2cc(Cl)ccc2N1
Rattus norvegicus [3]
  Activity: 1.32%
Rattus norvegicus [4]
  Activity: inactive
Rattus norvegicus [5]
  Activity: Dose-dependent effect
Rattus norvegicus [6]
  Activity: Active
Rattus norvegicus [7]
  Activity: inactive
Rattus norvegicus [8]
  Activity: tde
Rattus norvegicus [9]
  Activity: inactive
Rattus norvegicus [10]
  Activity: 1.12%
[11]
  pKa: 8
[1]
  Activity: 17.5%
[2]
  Activity: 77.3%
[12]
  IC50: 19.1 µM
[13]
  EC50: 22.7 µM
[14]
  Activity: 68.7%
[15]
  Activity: 85.8%
[16]
  Activity: 88%
Rattus norvegicus [17]
  Activity: 0.23%
Rattus norvegicus [18]
  Activity: Active

## CC(C)SC1=NS(=O)(=O)c2cc(Cl)c(Cl)cc2N1
[1]
  Activity: 12.9%
[2]
  Activity: 70%

## CC(SC1=NS(=O)(=O)c2cc(Cl)ccc2N1)c1ccccc1 (racemic)
[19]
  EC50: 4.4 µM
[20]
  EC50: 24.2 µM
[21]
  EC50: 6.8 µM
[13]
  EC50: 5.4 µM

## CC(C)OC1=NS(=O)(=O)c2cc(Cl)c(Cl)cc2N1
[2]
  Activity: 73.7%

## Cc1ccc2c(c1)S(=O)(=O)N=C(OC(C)C)N2
[2]
  Activity: 79.5%

## CC(C)CSC1=NS(=O)(=O)c2cc(Cl)ccc2N1
[19]
  EC50: 13.5 µM
[13]
  EC50: 6.2 µM

## CC(C)NC1=NS(=O)(=O)c2cc(Br)ccc2N1
[1]
  Activity: 6.7%
[2]
  Activity: 8.1%
[22]
  Activity: 91%

## CC(C)OC1=NS(=O)(=O)c2cc(Br)ccc2N1
[2]
  Activity: 62.5%

## CC1=Nc2ccc(Cl)cc2S(=O)(=O)N1 [DIAZOXIDE]
[19]
  EC50: > 30 µM
[12]
  IC50: 18.4 µM
[14]
  Activity: 67.7%
[15]
  Activity: 76.3%
[16]
  Activity: 93.8%

## CC(C)CC1=NS(=O)(=O)c2cc(Cl)ccc2N1
Rattus norvegicus [23]
  Activity: inactive
Rattus norvegicus [24]
  Activity: Active
[11]
  pKa: 8.52
[1]
  Activity: 21%
[2]
  Activity: 43.2%
[12]
  IC50: 5.8 µM
[13]
  EC50: 5.8 µM
[14]
  Activity: 55%
[15]
  Activity: 64.7%
[16]
  Activity: 73.9%

## CC(C)SC1=NS(=O)(=O)c2ccc(Cl)cc2N1
[1]
  Activity: 44%
[2]
  Activity: 80.2%

## CC(C)[S+]([O-])C1=NS(=O)(=O)c2cc(Cl)ccc2N1 (stereo not given)
[1]
  Activity: 89.8%
[2]
  Activity: 92.3%

## Cc1ccc2c(c1)S(=O)(=O)N=C(NC(C)C)N2
[1]
  Activity: 3.5%
[2]
  Activity: 8.5%
[25]
  Activity: 71.3%

## CC(C)CC1=NS(=O)(=O)c2cc(F)ccc2N1
[2]
  Activity: 75.3%

## CC(C)NC1=NS(=O)(=O)c2cc(F)ccc2N1
[1]
  Activity: 3.3%
[2]
  Activity: 3.7%

## CC(C)NC1=NS(=O)(=O)c2ccccc2N1
[2]
  Activity: 34.9%
[25]
  Activity: 73.7%

## CC(C)SC1=NS(=O)(=O)c2ccccc2N1
[2]
  Activity: 93.9%

## CC(C)NC1=NS(=O)(=O)c2ccc(Cl)cc2N1
[1]
  Activity: 6.4%
[2]
  Activity: 7.5%
[22]
  Activity: 76.7%

## COc1ccc2c(c1)S(=O)(=O)NC(NC(C)C)=N2
Rattus norvegicus [6]
  Activity: Active
Rattus norvegicus [7]
  Activity: inactive
Rattus norvegicus [8]
  Activity: tde
[1]
  Activity: 4.4%
[2]
  Activity: 8.5%

## CC(C)SC1=NS(=O)(=O)c2cc(Cl)ccc2N1
[19]
  EC50: > 30 µM
[11]
  pKa: 7.01
[1]
  Activity: 51.3%
[2]
  Activity: 104%
[12]
  IC50: 50 µM
[13]
  EC50: 23 µM
[14]
  Activity: 2.3%
[15]
  Activity: 54.7%
[16]
  Activity: 98.8%

## CC(N/C(=N\C#N)Nc1ccncc1)C(C)(C)C (racemic) [PINACIDIL ANHYDROUS]
[19]
  EC50: 1.3 µM
[20]
  EC50: 28.3 µM
[21]
  EC50: 8.1 µM
[12]
  IC50: 202 µM
[13]
  EC50: 0.62 µM
[14]
  Activity: 38.1%
[15]
  Activity: 42.7%
[16]
  Activity: 44.9%

## CC(C)NC1=NS(=O)(=O)c2cc(Cl)ccc2N1
[12]
  IC50: 0.55 µM
[14]
  Activity: 75.6%
[15]
  Activity: 95%
[16]
  Activity: 94.4%

## Cc1ccc2c(c1)S(=O)(=O)N=C(SC(C)C)N2
[2]
  Activity: 77%

## CC(C)CC1=NS(=O)(=O)c2ccccc2N1
[2]
  Activity: 85.2%

## CC(C)CC1=NS(=O)(=O)c2cc(Br)ccc2N1
[2]
  Activity: 61.8%
[25]
  Activity: 85.8%

## O=S1(=O)N=C(SCc2ccccc2)Nc2ccc(Cl)cc21
[19]
  EC50: 11.7 µM
[13]
  EC50: 5.4 µM

## CC(C)SC1=NS(=O)(=O)c2cc(F)ccc2N1
[1]
  Activity: 55.1%
[2]
  Activity: 88.7%
